Data from PMC4349556 (Journal of pharmaceutical sciences, 2014).

Tests used:
[1] = DPH fluorescence anisotropy: membrane fluidity and phase transition temperature; format: physicochemical; details: lipid-to-drug molar ratio 8:1
[2] = Drug incorporation efficiency into lipid-drug nanoparticles; format: physicochemical; details: for Drug incorporation (% total): anti-HIV drug combination LNPs (ATV+RTV+TFV) used in primates, preclinical scale; for Incorporation efficiency (%): DSPC:DSPE-mPEG2000 8:2, mean ± SD of 4
Outline: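 Film rehydrated in 0.9% NaCl with 20 mM sodium bicarbonate (pH 7.4) at 60°C for 2 h, then sonicated or homogenized. 50 μL aliquot dialyzed (MWCO 6,000-8,000) against 1,000 mL pH 7.4 buffer; drug quantified by HPLC/MS/MS. Efficiency = incorporated/total loaded ×100%.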

[3] = Hydration of drug in buffer in the absence of lipids; format: physicochemical; details: after solvent removal and hydration in buffer
[4] = 12 HIV infected patients, prospective clinical study; cited from earlier work
[5] = Plasma time course of anti-HIV drug combination lipid nanoparticles in primates; details: male, Macaca nemestrina (macaque), in vivo, sc

SMILES | Effect on DPH polarization / membrane order versus drug-free lipid control [1] | Drug incorporation (% total) [2] [%] | Incorporation efficiency (%) ([2]; lipid : drug 5 : 1 (mol/mol)) | Incorporation efficiency (%) ([2]; lipid : drug 8 : 1 (mol/mol)) | Incorporation efficiency (%) ([2]; lipid : drug 20 : 1 (mol/mol)) | Incorporation efficiency ([2]; range over lipid-to-drug molar ratios 5:1, 8:1 and 20:1) | Behaviour in the absence of lipids in the mixture [3] | Lymph node intracellular drug levels lower than those in blood [4] [%] | AUC fraction (% total) 8-168 h [5] [%] | Reduction of Tc versus control LNPs [1] [°C]
COC(=O)N[C@H](C(=O)N[C@@H](Cc1ccccc1)[C@@H](O)CN(Cc1ccc(-c2ccccn2)cc1)NC(=O)[C@@H](NC(=O)OC)C(C)(C)C)C(C)(C)C [Atazanavir (ATV), Atazanavir] | less influence on the membrane order | 85.5 ± 8.2 | 96.5 ± 2.6 | 96.2 ± 3.8 | 97.4 ± 1.8 | 96.2-97.4% | formed precipitates | ≤ 99 | 95.3 | –
CC(C)CN(C[C@@H](O)[C@H](Cc1ccccc1)NC(=O)O[C@H]1CO[C@H]2OCC[C@H]21)S(=O)(=O)c1ccc(N)cc1 [Darunavir (DRV), Darunavir] | decreased the polarization of DPH | – | – | – | – | – | formed precipitates | – | – | 1.6
CC(C)c1nc(CN(C)C(=O)N[C@H](C(=O)N[C@@H](Cc2ccccc2)C[C@H](O)[C@H](Cc2ccccc2)NC(=O)OCc2cncs2)C(C)C)cs1 [Ritonavir (RTV), ritonavir] | – | – | – | – | – | – | – | – | 80.4 | –
C[C@H](Cn1cnc2c(N)ncnc21)OCP(=O)(O)O [Tenofovir (TFV), tenofovir] | – | 6.1 ± 0.8 | – | – | – | – | – | – | 97.4 | –
